Experimental data as given in ChEMBL document CHEMBL4138284, “Biomimetic Stereoselective Sulfa-Michael Addition Leads to Platensimycin and Platencin Sulfur Analogues against Methicillin-Resistant Staphylococcus aureus” (J Nat Prod, 2018).
In brackets after ≈: the same amount, converted by molar mass.

What was measured:
Type in all cases: functional
Staphylococcus aureus [1] = assay: Antibacterial activity against methicillin-sensitive Staphylococcus aureus isolate 3 incubated overnight by agar dilution method
In short: (§1)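 MIC by agar dilution. Strains were grown overnight in LB broth and diluted, then about 10^4 CFU (2 μL spots) were spotted onto LB agar plates containing test compound at 0.5 to 8 μg mL−1 agar. Plates were incubated overnight at 37 °C and inspected for growth. Clinical MSSA and MRSA isolates came from local hospitals.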

Staphylococcus aureus [2] = assay: Antibacterial activity against Staphylococcus aureus ATCC 29213 incubated overnight by agar dilution method; in short: as §1
Staphylococcus aureus [3] = assay: Antibacterial activity against methicillin-resistant Staphylococcus aureus isolate 6 incubated overnight by agar dilution method; in short: as §1
Staphylococcus aureus [4] = assay: Antibacterial activity against methicillin-resistant Staphylococcus aureus isolate 5 incubated overnight by agar dilution method; in short: as §1
Staphylococcus aureus [5] = assay: Antibacterial activity against methicillin-resistant Staphylococcus aureus isolate 7 incubated overnight by agar dilution method; in short: as §1
Staphylococcus aureus [6] = assay: Antibacterial activity against methicillin-resistant Staphylococcus aureus isolate 9 incubated overnight by agar dilution method; in short: as §1
Staphylococcus aureus [7] = assay: Antibacterial activity against methicillin-sensitive Staphylococcus aureus isolate 4 incubated overnight by agar dilution method; in short: as §1
Staphylococcus aureus [8] = assay: Antibacterial activity against methicillin-resistant Staphylococcus aureus isolate 8 incubated overnight by agar dilution method; in short: as §1
Staphylococcus aureus [9] = assay: Antibacterial activity against methicillin-sensitive Staphylococcus aureus isolate 2 incubated overnight by agar dilution method; in short: as §1
Staphylococcus aureus [10] = assay: Antibacterial activity against methicillin-resistant Staphylococcus aureus isolate 11 incubated overnight by agar dilution method; in short: as §1
Staphylococcus aureus [11] = assay: Antibacterial activity against methicillin-sensitive Staphylococcus aureus isolate 1 incubated overnight by agar dilution method; in short: as §1
Staphylococcus aureus [12] = assay: Antibacterial activity against methicillin-resistant Staphylococcus aureus isolate 10 incubated overnight by agar dilution method; in short: as §1

## C[C@]12C[C@]34C[C@@H]1C[C@H](O2)[C@H]3[C@](C)(CCC(=O)Nc1c(O)ccc(C(=O)O)c1O)C(=O)C[C@@H]4SC(=O)c1ccc(C(F)(F)F)cc1
Staphylococcus aureus [1]
  MIC: 1 µg/mL (≈ 1.54 µM)
Staphylococcus aureus [2]
  MIC: 1 µg/mL (≈ 1.54 µM)
Staphylococcus aureus [3]
  MIC: 1 µg/mL (≈ 1.54 µM)
Staphylococcus aureus [4]
  MIC: 2 µg/mL (≈ 3.09 µM)
Staphylococcus aureus [5]
  MIC: 2 µg/mL (≈ 3.09 µM)
Staphylococcus aureus [6]
  MIC: 1 µg/mL (≈ 1.54 µM)
Staphylococcus aureus [7]
  MIC: 1 µg/mL (≈ 1.54 µM)
Staphylococcus aureus [8]
  MIC: 1 µg/mL (≈ 1.54 µM)
Staphylococcus aureus [9]
  MIC: 1 µg/mL (≈ 1.54 µM)
Staphylococcus aureus [10]
  MIC: 2 µg/mL (≈ 3.09 µM)
Staphylococcus aureus [11]
  MIC: 0.5 µg/mL (≈ 0.772 µM)
Staphylococcus aureus [12]
  MIC: 1 µg/mL (≈ 1.54 µM)

## C[C@]12C[C@]34C[C@@H]1C[C@H](O2)[C@H]3[C@](C)(CCC(=O)Nc1c(O)ccc(C(=O)O)c1O)C(=O)C[C@@H]4SC(=O)c1ccc([N+](=O)[O-])cc1
Staphylococcus aureus [1]
  MIC: 1 µg/mL (≈ 1.6 µM)
Staphylococcus aureus [2]
  MIC: 1 µg/mL (≈ 1.6 µM)
Staphylococcus aureus [3]
  MIC: 1 µg/mL (≈ 1.6 µM)
Staphylococcus aureus [4]
  MIC: 2 µg/mL (≈ 3.2 µM)
Staphylococcus aureus [5]
  MIC: 2 µg/mL (≈ 3.2 µM)
Staphylococcus aureus [6]
  MIC: 1 µg/mL (≈ 1.6 µM)
Staphylococcus aureus [7]
  MIC: 1 µg/mL (≈ 1.6 µM)
Staphylococcus aureus [8]
  MIC: 1 µg/mL (≈ 1.6 µM)
Staphylococcus aureus [9]
  MIC: 1 µg/mL (≈ 1.6 µM)
Staphylococcus aureus [10]
  MIC: 8 µg/mL (≈ 12.8 µM)
Staphylococcus aureus [11]
  MIC: 1 µg/mL (≈ 1.6 µM)
Staphylococcus aureus [12]
  MIC: 1 µg/mL (≈ 1.6 µM)

## C[C@]12C[C@]34C[C@@H]1C[C@H](O2)[C@H]3[C@](C)(CCC(=O)Nc1c(O)ccc(C(=O)O)c1O)C(=O)C[C@@H]4SC(=O)c1ccc(Cl)cc1
Staphylococcus aureus [1]
  MIC: 1 µg/mL (≈ 1.63 µM)
Staphylococcus aureus [2]
  MIC: 1 µg/mL (≈ 1.63 µM)
Staphylococcus aureus [3]
  MIC: 1 µg/mL (≈ 1.63 µM)
Staphylococcus aureus [4]
  MIC: 1 µg/mL (≈ 1.63 µM)
Staphylococcus aureus [5]
  MIC: 1 µg/mL (≈ 1.63 µM)
Staphylococcus aureus [6]
  MIC: 1 µg/mL (≈ 1.63 µM)
Staphylococcus aureus [7]
  MIC: 1 µg/mL (≈ 1.63 µM)
Staphylococcus aureus [8]
  MIC: 1 µg/mL (≈ 1.63 µM)
Staphylococcus aureus [9]
  MIC: 1 µg/mL (≈ 1.63 µM)
Staphylococcus aureus [10]
  MIC: 2 µg/mL (≈ 3.26 µM)
Staphylococcus aureus [11]
  MIC: 1 µg/mL (≈ 1.63 µM)
Staphylococcus aureus [12]
  MIC: 1 µg/mL (≈ 1.63 µM)

## C[C@]12C[C@]34C[C@@H]1C[C@H](O2)[C@H]3[C@](C)(CCC(=O)Nc1c(O)ccc(C(=O)O)c1O)C(=O)C[C@@H]4SC(=O)c1ccccc1F
Staphylococcus aureus [1]
  MIC: 1 µg/mL (≈ 1.67 µM)
Staphylococcus aureus [2]
  MIC: 1 µg/mL (≈ 1.67 µM)
Staphylococcus aureus [3]
  MIC: 1 µg/mL (≈ 1.67 µM)
Staphylococcus aureus [4]
  MIC: 2 µg/mL (≈ 3.35 µM)
Staphylococcus aureus [5]
  MIC: 2 µg/mL (≈ 3.35 µM)
Staphylococcus aureus [6]
  MIC: 1 µg/mL (≈ 1.67 µM)
Staphylococcus aureus [7]
  MIC: 1 µg/mL (≈ 1.67 µM)
Staphylococcus aureus [8]
  MIC: 1 µg/mL (≈ 1.67 µM)
Staphylococcus aureus [9]
  MIC: 1 µg/mL (≈ 1.67 µM)
Staphylococcus aureus [10]
  MIC: 2 µg/mL (≈ 3.35 µM)
Staphylococcus aureus [11]
  MIC: 1 µg/mL (≈ 1.67 µM)
Staphylococcus aureus [12]
  MIC: 1 µg/mL (≈ 1.67 µM)

## CC(=O)S[C@H]1CC(=O)[C@@](C)(CCC(=O)Nc2c(O)ccc(C(=O)O)c2O)[C@@H]2[C@@H]3C[C@H]4C[C@]12C[C@]4(C)O3
Staphylococcus aureus [1]
  MIC: 2 µg/mL (≈ 3.86 µM)
Staphylococcus aureus [2]
  MIC: 2 µg/mL (≈ 3.86 µM)
Staphylococcus aureus [3]
  MIC: 2 µg/mL (≈ 3.86 µM)
Staphylococcus aureus [4]
  MIC: 2 µg/mL (≈ 3.86 µM)
Staphylococcus aureus [5]
  MIC: 4 µg/mL (≈ 7.73 µM)
Staphylococcus aureus [6]
  MIC: 2 µg/mL (≈ 3.86 µM)
Staphylococcus aureus [7]
  MIC: 2 µg/mL (≈ 3.86 µM)
Staphylococcus aureus [8]
  MIC: 2 µg/mL (≈ 3.86 µM)
Staphylococcus aureus [9]
  MIC: 2 µg/mL (≈ 3.86 µM)
Staphylococcus aureus [10]
  MIC: 4 µg/mL (≈ 7.73 µM)
Staphylococcus aureus [11]
  MIC: 2 µg/mL (≈ 3.86 µM)
Staphylococcus aureus [12]
  MIC: 2 µg/mL (≈ 3.86 µM)

## C=C1C[C@@]23CCC1C[C@@H]2[C@](C)(CCC(=O)Nc1c(O)ccc(C(=O)O)c1O)C(=O)C[C@@H]3Sc1ccc(C)cc1 (single isomer, unassigned)
Staphylococcus aureus [1]
  MIC: 0.5 µg/mL (≈ 0.91 µM)
Staphylococcus aureus [2]
  MIC: 2 µg/mL (≈ 3.64 µM)
Staphylococcus aureus [3]
  MIC: 1 µg/mL (≈ 1.82 µM)
Staphylococcus aureus [4]
  MIC: 2 µg/mL (≈ 3.64 µM)
Staphylococcus aureus [5]
  MIC: 2 µg/mL (≈ 3.64 µM)
Staphylococcus aureus [6]
  MIC: 1 µg/mL (≈ 1.82 µM)
Staphylococcus aureus [7]
  MIC: 0.5 µg/mL (≈ 0.91 µM)
Staphylococcus aureus [8]
  MIC: 1 µg/mL (≈ 1.82 µM)
Staphylococcus aureus [9]
  MIC: 0.5 µg/mL (≈ 0.91 µM)
Staphylococcus aureus [10]
  MIC: 2 µg/mL (≈ 3.64 µM)
Staphylococcus aureus [11]
  MIC: 1 µg/mL (≈ 1.82 µM)
Staphylococcus aureus [12]
  MIC: 1 µg/mL (≈ 1.82 µM)

## C[C@]12C[C@]34C[C@@H]1C[C@H](O2)[C@H]3[C@](C)(CCC(=O)Nc1c(O)ccc(C(=O)O)c1O)C(=O)C[C@@H]4SC(=O)c1ccc2ccccc2c1
Staphylococcus aureus [1]
  MIC: 0.5 µg/mL (≈ 0.794 µM)
Staphylococcus aureus [2]
  MIC: 2 µg/mL (≈ 3.18 µM)
Staphylococcus aureus [3]
  MIC: 1 µg/mL (≈ 1.59 µM)
Staphylococcus aureus [4]
  MIC: 2 µg/mL (≈ 3.18 µM)
Staphylococcus aureus [5]
  MIC: 4 µg/mL (≈ 6.35 µM)
Staphylococcus aureus [6]
  MIC: 1 µg/mL (≈ 1.59 µM)
Staphylococcus aureus [7]
  MIC: 0.5 µg/mL (≈ 0.794 µM)
Staphylococcus aureus [8]
  MIC: 1 µg/mL (≈ 1.59 µM)
Staphylococcus aureus [9]
  MIC: 0.5 µg/mL (≈ 0.794 µM)
Staphylococcus aureus [10]
  MIC: 4 µg/mL (≈ 6.35 µM)
Staphylococcus aureus [11]
  MIC: 1 µg/mL (≈ 1.59 µM)
Staphylococcus aureus [12]
  MIC: 1 µg/mL (≈ 1.59 µM)

## Cc1ccc(C(=O)S[C@H]2CC(=O)[C@@](C)(CCC(=O)Nc3c(O)ccc(C(=O)O)c3O)[C@@H]3[C@@H]4C[C@H]5C[C@]23C[C@]5(C)O4)cc1
Staphylococcus aureus [1]
  MIC: 1 µg/mL (≈ 1.68 µM)
Staphylococcus aureus [2]
  MIC: 1 µg/mL (≈ 1.68 µM)
Staphylococcus aureus [3]
  MIC: 1 µg/mL (≈ 1.68 µM)
Staphylococcus aureus [4]
  MIC: 2 µg/mL (≈ 3.37 µM)
Staphylococcus aureus [5]
  MIC: 2 µg/mL (≈ 3.37 µM)
Staphylococcus aureus [6]
  MIC: 1 µg/mL (≈ 1.68 µM)
Staphylococcus aureus [7]
  MIC: 1 µg/mL (≈ 1.68 µM)
Staphylococcus aureus [8]
  MIC: 1 µg/mL (≈ 1.68 µM)
Staphylococcus aureus [9]
  MIC: 1 µg/mL (≈ 1.68 µM)
Staphylococcus aureus [10]
  MIC: 2 µg/mL (≈ 3.37 µM)
Staphylococcus aureus [11]
  MIC: 1 µg/mL (≈ 1.68 µM)
Staphylococcus aureus [12]
  MIC: 1 µg/mL (≈ 1.68 µM)

## C=C1C[C@@]23CCC1C[C@@H]2[C@](C)(CCC(=O)Nc1c(O)ccc(C(=O)O)c1O)C(=O)C[C@@H]3SC(=O)Cc1ccc(F)cc1 (single isomer, unassigned)
Staphylococcus aureus [1]
  MIC: 1 µg/mL (≈ 1.68 µM)
Staphylococcus aureus [2]
  MIC: 4 µg/mL (≈ 6.71 µM)
Staphylococcus aureus [3]
  MIC: 2 µg/mL (≈ 3.36 µM)
Staphylococcus aureus [4]
  MIC: 2 µg/mL (≈ 3.36 µM)
Staphylococcus aureus [5]
  MIC: 4 µg/mL (≈ 6.71 µM)
Staphylococcus aureus [6]
  MIC: 1 µg/mL (≈ 1.68 µM)
Staphylococcus aureus [7]
  MIC: 0.5 µg/mL (≈ 0.839 µM)
Staphylococcus aureus [8]
  MIC: 1 µg/mL (≈ 1.68 µM)
Staphylococcus aureus [9]
  MIC: 1 µg/mL (≈ 1.68 µM)
Staphylococcus aureus [10]
  MIC: 4 µg/mL (≈ 6.71 µM)
Staphylococcus aureus [11]
  MIC: 1 µg/mL (≈ 1.68 µM)
Staphylococcus aureus [12]
  MIC: 1 µg/mL (≈ 1.68 µM)

## C[C@]12C[C@]34C[C@@H]1C[C@H](O2)[C@H]3[C@](C)(CCC(=O)Nc1c(O)ccc(C(=O)O)c1O)C(=O)C[C@@H]4SC(=O)c1cc(F)cc(F)c1
Staphylococcus aureus [1]
  MIC: 2 µg/mL (≈ 3.25 µM)
Staphylococcus aureus [2]
  MIC: 2 µg/mL (≈ 3.25 µM)
Staphylococcus aureus [3]
  MIC: 1 µg/mL (≈ 1.62 µM)
Staphylococcus aureus [4]
  MIC: 2 µg/mL (≈ 3.25 µM)
Staphylococcus aureus [5]
  MIC: 2 µg/mL (≈ 3.25 µM)
Staphylococcus aureus [6]
  MIC: 2 µg/mL (≈ 3.25 µM)
Staphylococcus aureus [7]
  MIC: 2 µg/mL (≈ 3.25 µM)
Staphylococcus aureus [8]
  MIC: 2 µg/mL (≈ 3.25 µM)
Staphylococcus aureus [9]
  MIC: 1 µg/mL (≈ 1.62 µM)
Staphylococcus aureus [11]
  MIC: 1 µg/mL (≈ 1.62 µM)
Staphylococcus aureus [12]
  MIC: 2 µg/mL (≈ 3.25 µM)
